TAAR1 antagonist: human TAAR1 antagonists, primary screen, Fluo-8 calcium fluorescence, CHO RD-HGA16 cells; AID 624466, 2012; actives 1.5% (n = 360,000); antagonist; inhibition, % at 3 µM; Trace amine-associated receptor 1 (Homo sapiens), Q96RJ0;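 active means inhibition above a per-plate cutoff, the mean inhibition of test compounds on that plate plus 3 SD, cut at about 49% in these data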;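 further: 0% = DMSO plus EC80 beta-PEA response and 100% = DMSO alone without agonist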
Target sequence (Q96RJ0 whole entry, looked up): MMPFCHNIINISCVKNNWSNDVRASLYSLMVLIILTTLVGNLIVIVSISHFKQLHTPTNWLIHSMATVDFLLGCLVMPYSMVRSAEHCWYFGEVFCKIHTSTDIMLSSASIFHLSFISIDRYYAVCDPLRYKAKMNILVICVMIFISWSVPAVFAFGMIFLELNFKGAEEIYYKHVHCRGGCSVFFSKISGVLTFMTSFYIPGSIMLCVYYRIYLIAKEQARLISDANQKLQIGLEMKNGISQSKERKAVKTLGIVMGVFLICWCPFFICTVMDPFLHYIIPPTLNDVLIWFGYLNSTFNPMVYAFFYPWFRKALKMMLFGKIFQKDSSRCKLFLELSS
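Test system: RD-HGA16 CHO cells with stable hTAAR1 and Gα16 / Probe or stimulus: EC80 β-phenethylamine stimulus / Times: seeding 17-24 h prior, 75-min 37 °C, 30-min RT dye loading / Detection: Fluo-8 calcium-sensitive fluorescence / Read-out basis: % inhibition scaled between DMSO and EC80 PEA controls / Repeats: singlicate, one well per test compound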
TAAR1 agonist: human TAAR1 agonists, primary screen, Fluo-8 calcium fluorescence, CHO RD-HGA16 cells | actives 0.99% (n = 360,000) | AID 624467, 2012 | activation, % at 3 µM | vehicle wells 0%, saturating PEA agonist 100%;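 active means activation above the mean activation of all test compounds in the run plus 3 SD, cut at about 38% in these data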
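System: CHO RD-HGA16 cells carrying human TAAR1 plus Gα16; Incubation: 17-24 h seeding, 75 min 37 °C dye, 30 min RT; Measured by: Fluo-8 fluorescence, 5 s baseline then 140 s kinetic read; Control set: DMSO and PEA EC100; Replication: single well for each compound.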
Rce1 inhib: yeast Rce1p protease inhibitors, primary screen, biochemical, fluorescence, cell-free homogeneous; yeast membranes, quenched prenylated peptide cleavage fluorescence; CAAX prenyl protease 2 (Saccharomyces cerevisiae (strain ATCC 204508 / S288c)), Q03530; actives 0.27% (n = 290,000); calls only;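 active means fall in fluorescence gain of 50% or more versus controls, with final raw signal at or below 3038400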;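 further: plate controls were neutral control wells for no effect and wells lacking membranes for full effect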
Target sequence (Q03530 whole entry, looked up): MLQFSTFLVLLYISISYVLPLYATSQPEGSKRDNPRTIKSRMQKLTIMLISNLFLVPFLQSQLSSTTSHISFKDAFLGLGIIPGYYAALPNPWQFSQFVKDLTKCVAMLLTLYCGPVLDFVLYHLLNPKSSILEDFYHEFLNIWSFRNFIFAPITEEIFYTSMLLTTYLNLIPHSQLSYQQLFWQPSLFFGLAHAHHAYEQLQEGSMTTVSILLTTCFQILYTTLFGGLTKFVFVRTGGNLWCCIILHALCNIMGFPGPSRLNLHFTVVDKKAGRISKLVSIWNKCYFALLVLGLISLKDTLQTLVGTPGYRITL
VLA-4 inh: inhibition in human VLA-4 binding assay, primary screen, VLA-4 allosteric modulator project, MLPCN library, flow cytometry, VLA-4 expressing cells. actives 0.2% (n = 330,000). AID 2557, 2010. ligand binding flow cytometry. inhibition, % (about 7 µM as worked out from the volumes in the protocol). Integrin alpha-4 (Homo sapiens), P13612; in the data active means inhibition above about 50%
Platelet DG rel: inhibitors of platelet dense granule secretion, primary screen, cell-based, MLPCN, human platelets; inhibition, %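 (compounds screened at 7.5 µM in platelet-rich plasma)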; AID 1663, 2009; actives 0.22% (n = 300,000); human platelet-rich plasma, SFLLRN dense granule ATP release, luminescence;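 active means mean replicate score, as percent of positive control, at or above 50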
TAAR1 ag conf: human TAAR1 agonists, retest of hits, confirmation, Fluo-8 calcium fluorescence, CHO RD-HGA16 cells; shares compounds with TAAR1 agonist; scaled: DMSO 0%, maximal phenethylamine 100%; activation, % at 3 µM; actives 82% (n = 2,400); AID 651783, 2012;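 active means activation above a cutoff set at the run's mean compound activation plus 3 SD, cut at about 39% in these data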
Ga16 ag counter: nonselective calcium mobilization agonists, CHO-Ga16 cells, counter-screen for hTAAR1 agonist project, cell-based, fluorescence, CHO-Ga16 parental line. Fluo-8 calcium fluorescence; normalized to maximal ATP response, DMSO zero. activation, % at 3 µM. actives 50% (n = 2,400). shares compounds with TAAR1 agonist;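 active means activation above the run cutoff, the mean activation over all tested wells plus 3 SD, cut at about 12% in these data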;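 further: 0% = DMSO wells and 100% = maximal ATP response on the peak over basal ratio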
TAAR1 desens: TAAR1 desensitization by agonist hits, confirmation, counter-screen for TAAR1 agonist project, cell-based, fluorescence, tachyphylaxis; inhibition, % at 3 µM; shares compounds with TAAR1 agonist; CHO RD-HGA16 hTAAR1, Fluo-8 calcium, beta-PEA response inhibition; actives 46% (n = 2,400);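 active means inhibition above the run cutoff, the mean inhibition of all test compounds plus 3 SD, cut at about 49% in these data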;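 further: beta-PEA stimulus applied at its EC80; loss of beta-PEA calcium signal after compound pretreatment read as receptor desensitization; 0% = DMSO with beta-PEA at EC80 and 100% = DMSO alone without agonist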
Ga16 nonsel ant: inhibition of ATP-evoked calcium response in CHO-Ga16 cells, counter-screen for TAAR1 agonist project, cell-based, fluorescence. shares compounds with TAAR1 agonist. actives 39% (n = 2,400). AID 651952, 2012. inhibition, % at 3 µM. CHO-Ga16 ATP-induced calcium, Fluo-8 fluorescence;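 active means inhibition above the plate's mean compound inhibition plus 3 SD, computed per plate, cut at about 22% in these data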;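 further: 0% = EC80 ATP with DMSO and 100% = DMSO wells without ATP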
* marks the source's active call; other numbers are inactive results; i = inactive; / = not tested or not shown. Compounds with a hit are over-represented: about 2.6% of the library has one in this group of screens.

SMILES	TAAR1 antagonist	TAAR1 agonist	Rce1 inhib	VLA-4 inh	Platelet DG rel	TAAR1 ag conf	Ga16 ag counter	TAAR1 desens	Ga16 nonsel ant
CCOc1ccc(NS(=O)(=O)c2ccc(C(=O)NCc3ccccn3)cc2)cc1	38	71*	i	7	0	120*	59*	67*	30*
NC(=O)C1CCN(C(=O)c2ccc(NS(=O)(=O)/C=C/c3ccccc3)cc2)CC1	-31	4	/	/	/	/	/	/	/
CC(C)c1ccc(/C=N/NC(=O)c2nnn(-c3nonc3N)c2CN2CCOCC2)cc1	8	61*	i	8	30	90*	54*	16	14
COc1ccc(C(c2nnnn2CCc2ccccc2)N2CCN(C3CCCC3)CC2)cc1OC (stereo not drawn)	7	51*	i	-10	/	78*	4	27	3
COc1cccc(-c2cc(C(F)(F)F)nc(-n3ccc([N+](=O)[O-])n3)n2)c1	-12	0	i	-4	26	/	/	/	/
O=C(NCCc1cccs1)c1ccc(CS(=O)Cc2ccc(Cl)cc2)o1 (stereo not drawn)	3	56*	i	21	11	62*	2	36	5
O=c1nc(Nc2ccc([N+](=O)[O-])cc2)[nH]c(=O)[nH]1	9	1	i	5	6	/	/	/	/
C#CCOCCOCCOCCNc1nc(N2CCN(C(=O)[C@H](CCCCN)n3cc(CN)nn3)CC2)nc(N2CCN(C(=O)[C@H](CCCN=C(N)N)n3cc(C(N)[C@H](C)CC)nn3)CC2)n1 (stereo partly drawn)	-6	17	/	24	/	/	/	/	/
O=[N+]([O-])c1cccnc1N/N=C/c1ccccc1O	2	0	i	4	43	/	/	/	/
COCCNC(=O)/C(C#N)=C/c1ccc(SC)cc1	-4	14	i	7	-5	/	/	/	/
CCOC1=C2[C@H](c3ccc(CC)cc3)N(S(=O)(=O)c3ccc(C)cc3)C[C@H]2C(C#N)(C#N)C(C#N)(C#N)C1	-14	2	/	/	/	/	/	/	/
CC(C)c1cc(C(=O)NCCc2cccs2)c(N)s1	/	/	/	/	/	/	3	/	10
O=C1CN(C(=O)COC(=O)c2ccc(Br)o2)c2ccccc2N1	4	-1	/	-3	/	/	/	/	/
COc1ccccc1NC(=O)Cc1nnc(SCC(=O)Nc2ccccc2F)n1C	-10	2	i	-10	7	/	/	/	/
C=CCOC(=O)C(=O)/C=C/c1coc2ccccc2c1=O	16	53*	i	8	-2	36	23*	-4	13
O=C(O)C1C2C=CC(O2)C1C(=O)NC1CCCc2ccccc21 (stereo not drawn)	-16	55*	i	-3	-9	49*	2	6	9
Cc1ccc(S(=O)(=O)N2CCOC2CNC(=O)C(=O)NCCc2ccccc2)cc1 (stereo not drawn)	37	58*	i	4	2	82*	1	41	15
O=C(NC(=S)NNC(=O)c1cccs1)c1ccc(Br)o1	42	116*	i	14	-4	65*	46*	32	27*
COc1cccc2cc(C(=O)C3=C(O)C(=O)N(CCN4CCOCC4)C3c3cccc(Cl)c3)oc12 (stereo not drawn)	-8	0	i	4	7	/	/	/	/
CCOc1ccccc1CN1CCNC(=O)C1CC(=O)N(C)CCc1ccccn1 (stereo not drawn)	-20	54*	i	1	21	60*	6	18	1
Cc1onc(-c2ccccc2)c1C(=O)NNC(=S)NC(=O)/C=C/c1ccccc1	55*	136*	i	-2	-20	149*	126*	90*	61*
CN(CCNC(=O)c1ccc(CS(=O)(=O)c2ccc(Br)cc2)o1)CCc1ccccc1	-19	53*	i	8	3	51*	2	14	10
Cc1cc(Cl)nc(Cl)c1C(=O)NCCc1ccccc1	/	/	/	4	/	/	2	/	8
CCN(CC)S(=O)(=O)c1ccc(C(=O)NCC(=O)NC2CC2)cc1	12	1	i	0	2	/	/	/	/
O=S1(=O)CC(N2CCCC2)CN1CCc1ccccc1 (stereo not drawn)	-7	56*	/	/	/	45*	0	6	16
SMILES	TAAR1 antagonist	TAAR1 agonist	Rce1 inhib	VLA-4 inh	Platelet DG rel	TAAR1 ag conf	Ga16 ag counter	TAAR1 desens	Ga16 nonsel ant
O=C(NCCc1ccccc1)C(=O)NCC1CCCN1S(=O)(=O)c1ccccc1 (stereo not drawn)	76*	59*	i	14	0	85*	11	80*	38*
O=C(NCCNC(=O)c1ccc(-c2cccc(Cl)c2)o1)c1cnccn1	32	28	/	/	/	/	/	/	/
Cc1cccc(S(=O)(=O)N(C)C[C@H]2OCc3cn(nn3)CCCC(=O)N([C@H](C)CO)C[C@@H]2C)c1	-6	1	/	/	/	/	/	/	/
COc1ccc(C(=O)NNC(=S)NC(=O)C(C)(C)C)cc1	98*	145*	i	-14	8	106*	90*	48	44*
Cc1ccc(NC(=O)COC(=O)CCC2CCCC2)cc1S(=O)(=O)N1CCOCC1	5	4	/	-7	/	/	/	/	/
CCCCCc1ccc(OCCCC[n+]2cccc(C)c2)c(CCCCC)c1	-2	60*	/	-5	0	76*	53*	52*	39*
Cc1ccc(S(=O)(=O)NCCc2ccccc2)cc1	-3	0	i	-13	2	/	/	/	/
O=C(/C=C/c1cccs1)NC(=S)NNC(=O)c1ccccc1O	17	88*	i	2	4	23	74*	15	36*
COC(=O)C1=C(C)N(Cc2cccc(C(F)(F)F)c2)C(=NCC2CC2)NC1c1cccc(C(F)(F)F)c1 (stereo not drawn)	56*	50*	/	/	/	53*	26*	54*	44*
CCOC(=O)[C@]12CCC=C1N(Cc1ccccc1)C(=O)[C@H](CC(=O)NCCc1ccccc1OC)C2	52*	70*	/	/	/	91*	0	75*	-7
NNCCc1ccccc1	30	75*	i	-1	-5	94*	2	76*	5
CC(=O)c1ccccc1OCC(=O)Nc1cccc(S(=O)(=O)N2CCCC2)c1	10	7	/	6	/	/	/	/	/
COC(=O)C1=C(C)N(Cc2cccc(C(F)(F)F)c2)C(=NCC2CC2)NC1c1cccc(Cl)c1 (stereo not drawn)	77*	72*	/	/	/	61*	35*	66*	55*
